Data on one compound can be found in ChEMBL document CHEMBL1124054, “Synthesis and biological activity of ketomethylene-containing nonapeptide analogues of snake venom angiotensin converting enzyme inhibitors” (J Med Chem, 1988).

Series [1] can be described thus: Time required for 100% degradation by trypsin. It counts as ADME.
The species entered for series [2] is Rattus norvegicus. Nature of the series: Time required for 100% degradation in rat intestinal homogenate. It counts as ADME. The method, boiled down:
(§1)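 Rat small intestine was taken immediately after sacrifice and minced in Krebs Ringer (10 mL/g). Peptide (0.2–0.5 μmol) mixed with homogenate (1.0 mL per μmol), shaken at 37 °C. Degradation followed by TLC.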

The test system of the next series is chymotrypsin. Nature of the series: Time required for 50% degradation by chymotrypsin. It counts as ADME. The settings on record: read-out: Time (converted). The method, boiled down:
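Peptide (0.5–1.0 μmol) in 0.1 M Tris, pH 7.8, stirred at room temperature with chymotrypsin (37 units dissolved in 50 mL cold 0.001 N HCl; 0.050 mL per μmol peptide). Degradation followed over time by TLC.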

The subject of another series is trypsin. Nature of the series: Time required for 50% degradation by trypsin. It counts as ADME. The settings on record: read-out: Time.
The nature of series [3]: Time required for 50% degradation in rat intestinal homogenate. The format is ADME. The conditions noted are these: read-out: Time (converted). The gist of the method: as §1
Series [4] can be described thus: Time required for degradation by pepsin (none). It counts as ADME.
In series [5] the test system is Rattus norvegicus. Nature of the series: Inhibition of angiotensin I induced blood pressure in normotensive anesthetized rats at 10 ug/kg (i.v.) for 10 min. The format is functional. The gist of the method:
(§2)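 Male Sprague-Dawley normotensive rats (290-540 g), pentobarbital-anesthetized (50 mg/kg ip), intubated. Jugular vein cannulated for iv dosing and carotid artery for blood pressure. Control pressor response to angiotensin I (175 ng/kg iv) taken after vehicle (1 mL/kg). Compound given iv in distilled water or 5% sodium bicarbonate. Angiotensin I challenge repeated at 1.5 to 75 min, rise in pressure compared with control.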

Series [6] concerns Rattus norvegicus. Nature of the series: Inhibition of angiotensin I induced blood pressure in normotensive anesthetized rats at 10 ug/kg (i.v.) for 1.5 min. The format is functional. The method, boiled down:
as §2

Series [7] deals with Rattus norvegicus. Nature of the series: Inhibition of angiotensin I induced blood pressure in normotensive anesthetized rats at 10 ug/kg (i.v.) for 30 min. The format is functional. The method, boiled down: as §2
The subject of series [8] is Rattus norvegicus. Nature of the series: Inhibition of angiotensin I induced blood pressure in normotensive anesthetized rats at 10 ug/kg (i.v.) for 5 min. It counts as functional. The method, boiled down:
as §2

In series [9] the test system is Rattus norvegicus. Nature of the series: Inhibition of angiotensin I induced blood pressure in normotensive anesthetized rats at 10 ug/kg (i.v.) for 60 min. It counts as functional. The gist of the method: as §2
Series [10] has as its system Rattus norvegicus. Nature of the series: Inhibition of angiotensin I induced blood pressure in normotensive anesthetized rats at 1 ug/kg (i.v.) for 1.5 min. The format is functional. The method, boiled down:
as §2

In series [11] the test system is Rattus norvegicus. In words: Inhibition of angiotensin I induced blood pressure in normotensive anesthetized rats at 1 ug/kg (i.v.) for 10 min. The format is functional. The method, boiled down:
as §2

In series [12] the test system is Rattus norvegicus. Nature of the series: Inhibition of angiotensin I induced blood pressure in normotensive anesthetized rats at 1 ug/kg (i.v.) for 30 min. The format is functional. The method, boiled down:
as §2

For series [13], the system named is Rattus norvegicus. Nature of the series: Inhibition of angiotensin I induced blood pressure in normotensive anesthetized rats at 1 ug/kg (i.v.) for 5 min. It counts as functional. The method, boiled down:
as §2

For series [14], the system named is Rattus norvegicus. Nature of the series: Inhibition of angiotensin I induced blood pressure in normotensive anesthetized rats at 1 ug/kg (i.v.) for 60 min. The format is functional. The gist of the method: as §2
The test system of series [15] is Rattus norvegicus. Nature of the series: Inhibition of angiotensin I induced blood pressure in normotensive anesthetized rats at 30 ug/kg (i.v.) for 1.5 min. The format is functional. The gist of the method: as §2
Series [16] concerns Rattus norvegicus. In words: Inhibition of angiotensin I induced blood pressure in normotensive anesthetized rats at 30 ug/kg (i.v.) for 10 min. It counts as functional. The method, boiled down:
as §2

The subject of series [17] is Rattus norvegicus. In words: Inhibition of angiotensin I induced blood pressure in normotensive anesthetized rats at 30 ug/kg (i.v.) for 30 min. It counts as functional. The method, boiled down:
as §2

The subject of series [18] is Rattus norvegicus. Nature of the series: Inhibition of angiotensin I induced blood pressure in normotensive anesthetized rats at 30 ug/kg (i.v.) for 5 min. The format is functional. The gist of the method:
as §2

Series [19] relates to Rattus norvegicus. In words: Inhibition of angiotensin I induced blood pressure in normotensive anesthetized rats at 30 ug/kg (i.v.) for 60 min. The format is functional. The method, boiled down:
as §2

In series [20] the test system is Rattus norvegicus. Nature of the series: Inhibition of angiotensin I induced blood pressure in normotensive anesthetized rats at 30 ug/kg (i.v.) for 75 min. It counts as functional. The gist of the method:
as §2

For series [21], the target named is Angiotensin-converting enzyme (Oryctolagus cuniculus) (UniProt P12822). Nature of the series: Inhibition of Angiotensin I converting enzyme from rabbit lung. The settings on record: read-out: I50.

Starred links: 1 amine or outer side, 2 acyl side, 3 side chain; linkers in the order of their positions; H or OH if unused. Non-standard residues stand in square brackets, D forms with d. Residues, ends and D or L forms follow the SMILES beside them. *: point of attachment. X2 = O=C(CCC(=O)[*:2])[C@H](Cc1ccccc1)N[*:1]; X1 = O=C(CCC(=O)[*:2])[C@@H]1CCCN1[*:1]; Cyclobutanecarbonyl = O=C(C1CCC1)*

Regarding `NCCCC[C@H](NC(=O)[C@@H]1CCCN1C(=O)CCC(=O)[C@@H]1CCCN1C(=O)[C@H](Cc1ccc(O)cc1)NC(=O)C1CCC1)C(=O)N[C@@H](Cc1ccccc1)C(=O)CCC(=O)N1CCC[C@H]1C(=O)O` (Cyclobutanecarbonyl-Y[X1]PK[X2]P-OH), the Time worked out at 1 h in series [1], 5 h in the series filed under Rattus norvegicus [2] and 20 h in series [4]. The half-life with chymotrypsin was 1320 min; in the series on trypsin it was 5 min; in series [3], 60 min. Further, the Inhibition over time worked out at 14.5% in the series with Rattus norvegicus [5]; 39.5% with Rattus norvegicus [6]; 7.8% with Rattus norvegicus [7]; 23.5% in the series on Rattus norvegicus [8]; 0% in the series with Rattus norvegicus [9]; 24.3% with Rattus norvegicus [10]. In addition, the Inhibition over time in the series on Rattus norvegicus [11] came out at 0%; in the series with Rattus norvegicus [12], 0%; with Rattus norvegicus [13] it was 0%; in the series with Rattus norvegicus [14], 0%; in the series on Rattus norvegicus [15] it was 79.5%; in the series with Rattus norvegicus [16], 31.5%. Besides, the Inhibition over time in the series on Rattus norvegicus [17] was 17.3%; in the series on Rattus norvegicus [18] it was 45%; with Rattus norvegicus [19], 15.3%; in the series on Rattus norvegicus [20] it was 12.5%. The IC50 in series [21] came to 3.4 nM.
